Each block holds one compound with its values, some of them ahead of it. Active and inactive are the calls of the source. The calls are words filed in the database; no cut-off is given here.
Legend:
HCT-15 = experiment: Antiproliferative activity against human HCT15 cells after 72 hrs by SRB assay; format: functional, cell-based
A549 [1] = experiment: Antiproliferative activity against human A549 cells after 72 hrs by SRB assay; format: functional, cell-based
T47D = experiment: Antiproliferative activity against human T47D cells after 72 hrs by SRB assay; format: functional, cell-based
K562 = experiment: Antiproliferative activity against human K562 cells after 72 hrs by MTT assay; format: functional, cell-based
SNU-638 = experiment: Antiproliferative activity against human SNU638 cells after 72 hrs by SRB assay; format: functional, cell-based
SK-HEP1 = experiment: Antiproliferative activity against human SK-HEP1 cells after 72 hrs by SRB assay; format: functional, cell-based; conditions: SK-HEP1, 72 h
MDA-MB-231 = experiment: Antiproliferative activity against human MDA-MB-231 cells after 72 hrs by SRB assay; format: functional, cell-based; conditions: MDA-MB-231, 72 h
A549 [2] = experiment: Cell cycle arrest in human A549 cells assessed as accumulation at S phase at 40 uM after 24 hrs; format: functional
Outline: (§1)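 A549 human lung cancer cells exposed 24 h to the lignan over 3.75–60 µM. Cell cycle distribution measured by flow cytometry. The percentage of cells in each phase (G0/G1, S, G2/M, sub-G1) was derived by cell cycle modelling of the DNA histograms.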

A549 [3] = experiment: Cell cycle arrest in human A549 cells assessed as accumulation at G0/G1 phase at 60 uM after 24 hrs; format: functional; outline: as §1
A549 [4] = experiment: Effect on cyclin A expression in human A549 cells at 60 uM after 24 hrs; format: functional, cell-based
Outline: (§2)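 Protein levels measured by Western blot in A549 human lung cancer cells after 24 h exposure to a range of lignan concentrations.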

A549 [5] = experiment: Cell cycle arrest in human A549 cells assessed as accumulation at S phase at 20 uM after 24 hrs; format: functional; outline: as §1
A549 [6] = experiment: Inhibition of human retinoblastoma protein phosphorylation in A549 cells after 24 hrs; format: cell-based; outline: as §2
A549 [7] = experiment: Effect on cdk2 expression in human A549 cells after 24 hrs; format: functional, cell-based; outline: as §2
A549 [8] = experiment: Effect on p27 expression in human A549 cells after 24 hrs; format: functional, cell-based; outline: as §2
A549 [9] = experiment: Cell cycle arrest in human A549 cells assessed as accumulation at G0/G1 phase at 40 uM after 24 hrs; format: functional; outline: as §1
A549 [10] = experiment: Effect on cyclin D1 expression in human A549 cells after 24 hrs; format: functional, cell-based; outline: as §2
A549 [11] = experiment: Cell cycle arrest in human A549 cells assessed as accumulation at S phase at 10 uM after 24 hrs; format: functional; outline: as §1
A549 [12] = experiment: Cell cycle arrest in human A549 cells assessed as accumulation at G2/M phase at 10 uM after 24 hrs; format: functional; outline: as §1
A549 [13] = experiment: Cell cycle arrest in human A549 cells assessed as accumulation at S phase at 60 uM after 24 hrs; format: functional; outline: as §1
A549 [14] = experiment: Cell cycle arrest in human A549 cells assessed as accumulation at G2/M phase at 60 uM after 24 hrs; format: functional; outline: as §1
A549 [15] = experiment: Cell cycle arrest in human A549 cells assessed as accumulation at G2/M phase at 5 uM after 24 hrs; format: functional; outline: as §1
A549 [16] = experiment: Cell cycle arrest in human A549 cells assessed as accumulation at G0/G1 phase at 5 uM after 24 hrs; format: functional; outline: as §1
A549 [17] = experiment: Effect on cdk4 expression in human A549 cells after 24 hrs; format: functional, cell-based; outline: as §2
A549 [18] = experiment: Cell cycle arrest in human A549 cells assessed as accumulation at subG1 phase at 5 uM after 24 hrs; format: functional; outline: as §1
A549 [19] = experiment: Cell cycle arrest in human A549 cells assessed as accumulation at subG1 phase at 60 uM after 24 hrs; format: functional; outline: as §1
A549 [20] = experiment: Cell cycle arrest in human A549 cells assessed as accumulation at subG1 phase at 20 uM after 24 hrs; format: functional; outline: as §1
A549 [21] = experiment: Cell cycle arrest in human A549 cells assessed as accumulation at G2/M phase at 40 uM after 24 hrs; format: functional; outline: as §1
A549 [22] = experiment: Cell cycle arrest in human A549 cells assessed as accumulation at S phase at 5 uM after 24 hrs; format: functional; outline: as §1
A549 [23] = experiment: Cell cycle arrest in human A549 cells assessed as accumulation at G0/G1 phase at 20 uM after 24 hrs; format: functional; outline: as §1
A549 [24] = experiment: Cell cycle arrest in human A549 cells assessed as accumulation at G2/M phase at 20 uM after 24 hrs; format: functional; outline: as §1
A549 [25] = experiment: Cell cycle arrest in human A549 cells assessed as accumulation at G0/G1 phase at 10 uM after 24 hrs; format: functional; outline: as §1
A549 [26] = experiment: Cell cycle arrest in human A549 cells assessed as accumulation at subG1 phase at 40 uM after 24 hrs; format: functional; outline: as §1
A549 [27] = experiment: Cell cycle arrest in human A549 cells assessed as accumulation at subG1 phase at 10 uM after 24 hrs; format: functional; outline: as §1

IC50 (HCT-15; hct-15): 14.1 µM
IC50 (A549 [1]; a549): 21.1 µM
IC50 (T47D; t47d): 19.2 µM
IC50 (K562; k562): 22 µM
IC50 (SNU-638; snu-638): 23.1 µM
SMILES: COc1cc2c(c(OC)c1OC)-c1c(cc3c(c1OC)OCO3)C[C@H](C)[C@H](C)C2 (stereo in doubt; form 1) [WUWEIZISU B]

IC50 (HCT-15; hct-15): 88.1 µM
IC50 (A549 [1]; a549): 87.8 µM
IC50 (SK-HEP1): > 100 µM
IC50 (T47D; t47d): > 100 µM
IC50 (MDA-MB-231): > 100 µM
IC50 (K562; k562): 62.6 µM
IC50 (SNU-638; snu-638): > 100 µM
SMILES: COc1cc2c(c(OC)c1OC)-c1c(cc3c(c1OC)OCO3)C[C@H](C)[C@H](C)C2 (stereo in doubt; form 2) [WUWEIZISU B]

IC50 (HCT-15; Homo sapiens, HCT-15, 72 h): 0.6 µM
IC50 (A549 [1]; Homo sapiens, A549, 72 h): 0.1 µM
IC50 (SK-HEP1): 0.1 µM
IC50 (T47D; Homo sapiens, T47D, 72 h): 0.1 µM
IC50 (MDA-MB-231): 0.2 µM
IC50 (SNU-638; Homo sapiens, SNU-638, 72 h): 0.07 µM
SMILES: COc1cccc2c1C(=O)c1c(O)c3c(c(O)c1C2=O)C[C@@](O)(C(=O)CO)C[C@@H]3O[C@H]1C[C@H](N)[C@H](O)[C@H](C)O1 [DOXORUBICIN]

IC50 (HCT-15; Homo sapiens, HCT-15, 72 h): > 100 µM
IC50 (A549 [1]; Homo sapiens, A549, 72 h): 84.1 µM
IC50 (SK-HEP1): > 100 µM
IC50 (T47D; Homo sapiens, T47D, 72 h): > 100 µM
IC50 (MDA-MB-231): > 100 µM
IC50 (K562; Homo sapiens, K562, 72 h): > 100 µM
IC50 (SNU-638; Homo sapiens, SNU-638, 72 h): 90.5 µM
SMILES: COc1cc2c(c(OC)c1OC)-c1c(cc3c(c1OC)OCO3)C[C@H](C)[C@](C)(O)C2 [GOMISIN A]

IC50 (HCT-15; Homo sapiens, HCT-15, 72 h): > 100 µM
IC50 (A549 [1]; Homo sapiens, A549, 72 h): > 100 µM
IC50 (SK-HEP1): > 100 µM
IC50 (T47D; Homo sapiens, T47D, 72 h): > 100 µM
IC50 (MDA-MB-231): > 100 µM
IC50 (K562; Homo sapiens, K562, 72 h): > 100 µM
IC50 (SNU-638; Homo sapiens, SNU-638, 72 h): > 100 µM
SMILES: C/C=C(\C)C(=O)O[C@H]1c2cc(OC)c(OC)c(OC)c2-c2c(cc3c(c2OC)OCO3)C[C@H](C)[C@]1(C)O [GOMISIN B]

IC50 (HCT-15; Homo sapiens, HCT-15, 72 h): > 100 µM
IC50 (A549 [1]; Homo sapiens, A549, 72 h): > 100 µM
IC50 (SK-HEP1): 70.4 µM
IC50 (T47D; Homo sapiens, T47D, 72 h): 51.2 µM
IC50 (MDA-MB-231): 56.4 µM
IC50 (K562; Homo sapiens, K562, 72 h): > 100 µM
IC50 (SNU-638; Homo sapiens, SNU-638, 72 h): 44.7 µM
SMILES: COc1cc2c(c(OC)c1OC)-c1c(cc3c(c1OC)OCO3)C[C@H](C)[C@](C)(O)[C@H]2OC(=O)c1ccccc1 [GOMISIN C]

IC50 (HCT-15; Homo sapiens, HCT-15, 72 h): > 100 µM
IC50 (A549 [1]; Homo sapiens, A549, 72 h): > 100 µM
IC50 (SK-HEP1): 42 µM
IC50 (T47D; Homo sapiens, T47D, 72 h): 40 µM
IC50 (MDA-MB-231): > 100 µM
IC50 (K562; Homo sapiens, K562, 72 h): > 100 µM
IC50 (SNU-638; Homo sapiens, SNU-638, 72 h): 53.1 µM
SMILES: COc1cc2c(c(OC)c1OC)-c1c(cc(OC)c(OC)c1OC)C[C@H](C)[C@H](C)C2 [SCHISANDRIN A]

IC50 (HCT-15; Homo sapiens, HCT-15, 72 h): > 100 µM
IC50 (A549 [1]; Homo sapiens, A549, 72 h): > 100 µM
IC50 (SK-HEP1): > 100 µM
IC50 (T47D; Homo sapiens, T47D, 72 h): > 100 µM
IC50 (MDA-MB-231): > 100 µM
IC50 (K562; Homo sapiens, K562, 72 h): > 100 µM
IC50 (SNU-638; Homo sapiens, SNU-638, 72 h): > 100 µM
SMILES: COc1c2c(cc3c1-c1c(cc4c(c1OC)OCO4)C[C@H](C)[C@H](C)C3)OCO2 [SCHISANDRIN C]

IC50 (HCT-15; Homo sapiens, HCT-15, 72 h): 5.6 µM
IC50 (A549 [1]; Homo sapiens, A549, 72 h): 5.6 µM
IC50 (SK-HEP1): 19.9 µM
IC50 (T47D; Homo sapiens, T47D, 72 h): 26.1 µM
IC50 (MDA-MB-231): 33.5 µM
IC50 (K562; Homo sapiens, K562, 72 h): 11.3 µM
IC50 (SNU-638; Homo sapiens, SNU-638, 72 h): 15.3 µM
SMILES: C/C=C(\C)C(=O)O[C@H]1c2cc(OC)c(OC)c(OC)c2-c2c(cc3c(c2O)OCO3)C[C@H](C)[C@]1(C)O [SCHISANTHERIN C]
Activity (A549 [2]): 18.8%
Activity (A549 [3]): 75%
Activity (A549 [4]): inactive
Activity (A549 [5]): 26%
Activity (A549 [6]): Active
Activity (A549 [7]): inactive
Activity (A549 [8]): Active
Activity (A549 [9]): 65.3%
Activity (A549 [10]): inactive
Activity (A549 [11]): 31.6%
Activity (A549 [12]): 18%
Activity (A549 [13]): 8.2%
Activity (A549 [14]): 10.8%
Activity (A549 [15]): 18.1%
Activity (A549 [16]): 50.1%
Activity (A549 [17]): inactive
Activity (A549 [18]): 0.6%
Activity (A549 [19]): 2.5%
Activity (A549 [20]): 0.6%
Activity (A549 [21]): 15.9%
Activity (A549 [22]): 31.8%
Activity (A549 [23]): 57.9%
Activity (A549 [24]): 16.2%
Activity (A549 [25]): 50.4%
Activity (A549 [26]): 1.1%
Activity (A549 [27]): 1.5%

IC50 (HCT-15; Homo sapiens, HCT-15, 72 h): 50.2 µM
IC50 (A549 [1]; Homo sapiens, A549, 72 h): 20.7 µM
IC50 (SK-HEP1): 71.3 µM
IC50 (T47D; Homo sapiens, T47D, 72 h): 19.8 µM
IC50 (MDA-MB-231): 61.5 µM
IC50 (K562; Homo sapiens, K562, 72 h): 25 µM
IC50 (SNU-638; Homo sapiens, SNU-638, 72 h): 21.1 µM
SMILES: COc1cc2c(c(OC)c1OC)-c1c(cc(OC)c(OC)c1OC)C[C@](C)(O)[C@@H](C)C2 [SCHIZANDRIN]

— ChEMBL document CHEMBL1140808, “Antiproliferative effects of dibenzocyclooctadiene lignans isolated from Schisandra chinensis in human cancer cells” (Bioorg Med Chem Lett, 2008)
